This is an account of results in paper PMC6429430 (ACS Chemical Neuroscience, 2018).

SMILES strings stand for the structures. pIC50: −log10 of the molar value. Read-outs that look alike come from different tables or passages of the source.

The subject of data set [1] is human myeloid progenitors. In words: Colony forming cell. To be noted: human bone marrow cells, 14 days in culture. Format: cell-based. Put shortly:
(§1)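 Normal human bone marrow light-density cells, thawed rapidly and washed in IMDM + 10% FBS, were plated at 2.0 × 10^4 cells per culture. Medium was semisolid methylcellulose with rhIL-3 10 ng/mL, rhGM-CSF 10 ng/mL, rhSCF 50 ng/mL and Epo 3 U/mL. Compound was added at final 10, 2 and 0.4 μM, with 0.1% DMSO solvent control and 5-FU (1.0, 0.1, 0.01 μg/mL) as positive control. After 14 days, erythroid (CFU-E, BFU-E) and myeloid (CFU-GM) colonies were scored microscopically. Three replicate cultures were compared with solvent control by two-tailed t test.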

Data set [2] relates to dendritic spines in CA1 region of the dorsal hippocampus. In words: Hippocampal dendritic spine density analysis. The class given is in vivo, mouse. Particulars: WT mice.
The next data set deals with T1, HDAC11 (Homo sapiens, UniProt Q96DB2).
T1 sequence (Q96DB2 1-347): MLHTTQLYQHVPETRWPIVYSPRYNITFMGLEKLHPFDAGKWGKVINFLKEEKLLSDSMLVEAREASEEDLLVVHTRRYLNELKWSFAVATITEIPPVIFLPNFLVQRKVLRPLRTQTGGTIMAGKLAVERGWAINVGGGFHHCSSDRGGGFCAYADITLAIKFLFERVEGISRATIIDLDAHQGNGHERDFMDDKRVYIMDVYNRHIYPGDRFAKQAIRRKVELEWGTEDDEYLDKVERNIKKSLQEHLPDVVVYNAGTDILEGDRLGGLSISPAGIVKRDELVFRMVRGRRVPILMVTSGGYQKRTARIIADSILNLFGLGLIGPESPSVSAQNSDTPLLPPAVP
Kind of data set: Recombinant HDAC isoform biochemical assay.

The conditions of data set [3]: rats, 1.5, 5, 15 mg/kg daily orally, 2 weeks; cited from earlier work.
The conditions of data set [4]: cited from earlier work.
Data set [5] is described as follows: Reported 2 week toxicity of CI-994 in dogs. Format: in vivo, dog.
In data set [6] the test system is hippocampal LTP (Schaffer collateral-CA1). Kind of data set: LTP in 5xFAD mice. The class given is in vivo, mouse. Particulars: aged 5xFAD mice, 1 mg/kg po for 14 days. Put shortly:
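Aged 5xFAD mice on a C57BL/6J background (9–12 months) and age-matched WT mice were dosed by oral gavage once daily for 14 days (n = 8 per group). Hippocampal slices (350 μm) were held at room temperature for at least 1 h in oxygenated aCSF (pH 7.4), then perfused at 30 °C for 0.5 h in a multielectrode chamber. Schaffer collateral–CA1 LTP was recorded as normalised fEPSP slope over the last 10 min.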

In data set [7] the test system is human erythroid progenitors. In words: Colony forming cell. Format: cell-based. To be noted: human bone marrow cells, 14 days in culture. The essentials:
as §1

Consider `CC(=O)Nc1ccc(C(=O)Nc2ccccc2N)cc1` [CI-994], for which, in data set [1], the “myeloid progenitors: % control at 10 μM” value turned out to be 0 % control. Further, in data set [2] (1 mg/kg daily oral for 14 days, vs vehicle), the “increase in total spine density” value is on record as 29%. In data set [2] (oral daily 14 days, Rodin-A 1, 3, 6 mg/kg, CI-994 1 and 3 mg/kg), the “dendritic spine density compared to vehicle-treated controls” value was “significant increases in spine density”. For the same compound, the pIC50 at HDAC11 is under 4.52. The dose-limiting toxicity entry in data set [3] is listed as “primarily bone marrow suppression”; in data set [4] (dogs, 0.5, 2, 5 mg/kg daily, 2 weeks), “primarily bone marrow suppression”. In addition, the “reported NOAEL in dogs” value in data set [4] (2 weeks of daily dosing) is 0.5 mg/kg. Further, the “day 12 AUC” value in data set [4] (male dogs, 2 mg/kg daily) is on record as 9.91 ng·h/mL. The compound further yielded a safety margin in data set [5] (HED at reported dog NOAEL vs efficacious HED) of 3.4 fold. The same compound had an NOAEL at 2 weeks in data set [5] (dog, in vivo, 0.5 mg/kg) of 16.2 mg/kg. The “effect on impaired LTP” value in data set [6] was “improves impaired LTP”. The “erythroid progenitors: % control at 10 μM” value in data set [7] is on record as 0 % control.
